Active and inactive are the calls of the source. No cut-off for these calls is given here.
What was measured:
PBMC [1] = assay: Immunomodulatory activity in human PBMC assessed as induction of IFN-alpha at 100 ug/ml after 24 hrs
Splenocyte [2] = assay: Immunomodulatory activity in C57BL/6 mouse splenocytes bearing TLR7 receptor assessed as IL6 release at 100 ug/ml after 24 hrs by ELISA; type: functional, cell-based
Outline: (§1)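 C57BL/6 splenocytes in RPMI 1640 with 10% FBS, penicillin/streptomycin, 2 mM L-glutamine, plated at 5 × 10^6 cells/mL; compounds in PBS added, 37 °C for 24 h. Supernatant IL-12 and IL-6 by ELISA; representative of three independent experiments.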

Homo sapiens = organism: Homo sapiens; assay: Ratio of human TLR7 activity to human TLR8 activity
Outline: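 TLR7/TLR8 ratio computed from fold NF-κB (SEAP reporter) activation in HEK293 cells stably expressing human TLR7 versus TLR8, compounds at 50 μg/mL, 18 h exposure; representative of three independent experiments.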

PBMC [3] = assay: Immunomodulatory activity in human PBMC assessed as induction of TNFalpha at 100 ug/ml after 24 hrs; type: functional, cell-based
Outline: (§2)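 Human PBMCs plated at 5 × 10^6 cells/mL; compounds dissolved in PBS added at various concentrations, 37 °C for 24 h. Supernatant cytokines/chemokines quantified with human Luminex multiplex kit.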

[4] = biological target: Toll-like receptor 3 (Homo sapiens) (UniProt O15455); assay: Activation of human TLR3 expressed in HEK293 assessed as induction of NF-kappaB activity reporter gene assay; type: cell-based
[5] = biological target: T1, Toll-like receptor 9 (Mus musculus) (UniProt Q9EQU3); assay: Activation of mouse TLR9 expressed in HEK293 assessed as induction of NF-kappaB activity reporter gene assay; type: cell-based
T1 sequence (whole entry): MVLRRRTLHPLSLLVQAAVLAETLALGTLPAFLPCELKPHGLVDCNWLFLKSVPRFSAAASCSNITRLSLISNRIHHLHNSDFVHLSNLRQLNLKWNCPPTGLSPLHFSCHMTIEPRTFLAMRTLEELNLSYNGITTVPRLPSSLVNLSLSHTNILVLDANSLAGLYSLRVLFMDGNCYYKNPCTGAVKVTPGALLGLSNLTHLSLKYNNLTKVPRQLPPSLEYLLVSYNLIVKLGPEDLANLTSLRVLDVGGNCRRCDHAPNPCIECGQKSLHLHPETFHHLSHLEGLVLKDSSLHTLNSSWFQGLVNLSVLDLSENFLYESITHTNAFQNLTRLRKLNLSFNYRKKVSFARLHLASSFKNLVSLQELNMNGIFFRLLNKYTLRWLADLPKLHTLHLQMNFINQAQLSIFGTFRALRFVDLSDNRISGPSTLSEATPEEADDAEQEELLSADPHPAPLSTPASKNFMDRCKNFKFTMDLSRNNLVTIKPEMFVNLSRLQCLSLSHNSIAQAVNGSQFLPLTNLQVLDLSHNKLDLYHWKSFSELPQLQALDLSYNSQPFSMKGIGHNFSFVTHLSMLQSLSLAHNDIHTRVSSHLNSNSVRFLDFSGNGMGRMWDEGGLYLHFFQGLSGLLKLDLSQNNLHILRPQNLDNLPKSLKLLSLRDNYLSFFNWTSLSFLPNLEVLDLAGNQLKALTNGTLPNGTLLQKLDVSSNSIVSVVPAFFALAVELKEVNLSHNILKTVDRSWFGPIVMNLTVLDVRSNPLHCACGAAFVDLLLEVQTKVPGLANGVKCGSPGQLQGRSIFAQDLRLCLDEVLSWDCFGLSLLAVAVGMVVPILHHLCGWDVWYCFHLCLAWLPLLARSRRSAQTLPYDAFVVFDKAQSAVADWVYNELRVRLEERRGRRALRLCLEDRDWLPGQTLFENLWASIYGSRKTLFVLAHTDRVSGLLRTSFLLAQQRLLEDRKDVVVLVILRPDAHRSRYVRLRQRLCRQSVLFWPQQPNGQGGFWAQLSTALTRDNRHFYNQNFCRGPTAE

PBMC [6] = assay: Immunomodulatory activity in human PBMC assessed as induction of IL12 at 100 ug/ml after 24 hrs; type: functional, cell-based
Outline: as §2

Splenocyte [7] = assay: Immunomodulatory activity in C57BL/6 mouse splenocytes bearing TLR7 receptor assessed as IL12 release at 100 ug/ml after 24 hrs by ELISA; type: functional, cell-based
Outline: as §1

[8] = biological target: T2, Toll-like receptor 7 (Homo sapiens) (UniProt Q9NYK1); assay: Activation of human TLR7 expressed in HEK293XL assessed as fold induction of NF-kappaB activity at 50 ug/ml after 18 hrs by reporter gene assay relative to control
T2 sequence (whole entry): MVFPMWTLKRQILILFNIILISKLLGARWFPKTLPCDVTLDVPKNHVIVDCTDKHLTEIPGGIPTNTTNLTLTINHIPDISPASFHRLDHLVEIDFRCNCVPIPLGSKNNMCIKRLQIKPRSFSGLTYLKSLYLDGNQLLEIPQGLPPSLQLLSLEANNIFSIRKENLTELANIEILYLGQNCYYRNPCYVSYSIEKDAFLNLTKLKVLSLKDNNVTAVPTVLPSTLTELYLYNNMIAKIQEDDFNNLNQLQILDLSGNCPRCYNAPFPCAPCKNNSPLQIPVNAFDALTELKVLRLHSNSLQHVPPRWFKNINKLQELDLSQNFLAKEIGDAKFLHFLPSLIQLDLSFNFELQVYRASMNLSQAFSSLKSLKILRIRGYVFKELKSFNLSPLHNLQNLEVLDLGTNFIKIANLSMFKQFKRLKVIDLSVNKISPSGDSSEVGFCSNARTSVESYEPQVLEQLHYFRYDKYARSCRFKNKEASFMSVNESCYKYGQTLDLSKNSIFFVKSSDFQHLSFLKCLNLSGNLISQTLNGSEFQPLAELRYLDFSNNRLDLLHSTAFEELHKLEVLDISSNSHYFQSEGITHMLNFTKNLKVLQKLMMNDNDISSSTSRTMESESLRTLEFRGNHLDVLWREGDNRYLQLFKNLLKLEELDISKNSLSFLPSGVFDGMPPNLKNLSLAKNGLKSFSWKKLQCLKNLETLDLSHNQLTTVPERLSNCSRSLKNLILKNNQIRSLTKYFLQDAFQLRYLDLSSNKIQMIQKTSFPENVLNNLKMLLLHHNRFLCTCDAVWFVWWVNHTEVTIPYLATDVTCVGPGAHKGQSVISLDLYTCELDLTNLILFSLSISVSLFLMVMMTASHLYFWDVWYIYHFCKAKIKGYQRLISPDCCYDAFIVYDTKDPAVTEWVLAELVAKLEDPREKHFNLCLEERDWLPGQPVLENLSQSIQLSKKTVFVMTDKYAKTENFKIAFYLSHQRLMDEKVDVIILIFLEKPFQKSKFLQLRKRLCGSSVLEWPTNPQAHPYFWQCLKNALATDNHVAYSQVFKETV
Outline: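 HEK293 cells stably expressing human TLR7 or TLR8, transiently transfected with SEAP reporter plasmid; medium replaced, SIMRA compounds added, 18 h incubation. Supernatant SEAP measured by QuantiBlue; expressed as fold increase in NF-κB activity over PBS control. Tabulated data at 50 μg/mL, representative of three independent experiments.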

Toll-like receptor 3 (Homo sapiens), sequence (O15455 whole entry): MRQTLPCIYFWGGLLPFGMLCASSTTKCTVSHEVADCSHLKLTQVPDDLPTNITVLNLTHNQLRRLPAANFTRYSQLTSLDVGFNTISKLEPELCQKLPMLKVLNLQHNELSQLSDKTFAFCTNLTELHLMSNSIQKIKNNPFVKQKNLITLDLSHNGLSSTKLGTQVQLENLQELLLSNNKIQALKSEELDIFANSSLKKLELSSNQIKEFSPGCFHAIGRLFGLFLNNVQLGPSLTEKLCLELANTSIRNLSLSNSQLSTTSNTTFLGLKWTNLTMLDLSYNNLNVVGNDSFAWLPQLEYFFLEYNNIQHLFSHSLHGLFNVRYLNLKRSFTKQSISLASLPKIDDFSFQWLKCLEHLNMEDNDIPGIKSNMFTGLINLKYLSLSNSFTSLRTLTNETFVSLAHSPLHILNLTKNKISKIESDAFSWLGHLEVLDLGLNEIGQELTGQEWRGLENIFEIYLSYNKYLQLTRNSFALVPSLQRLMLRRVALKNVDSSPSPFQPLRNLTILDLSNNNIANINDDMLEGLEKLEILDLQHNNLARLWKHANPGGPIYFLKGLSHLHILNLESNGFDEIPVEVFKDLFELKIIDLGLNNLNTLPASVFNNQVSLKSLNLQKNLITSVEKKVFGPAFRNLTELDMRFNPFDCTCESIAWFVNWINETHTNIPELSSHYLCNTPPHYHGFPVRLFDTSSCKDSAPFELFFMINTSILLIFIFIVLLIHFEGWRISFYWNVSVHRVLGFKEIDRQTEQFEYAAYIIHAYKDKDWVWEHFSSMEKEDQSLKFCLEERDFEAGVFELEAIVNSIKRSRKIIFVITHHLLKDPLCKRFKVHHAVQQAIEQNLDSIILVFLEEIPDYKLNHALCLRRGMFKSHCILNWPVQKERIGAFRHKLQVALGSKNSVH

| Activity (Splenocyte [2]) | Ratio (Homo sapiens) | Activity [4] | Activity [5] | Activity (Splenocyte [7]) | fold change (FC) [8] | Structure (SMILES) | IFN-alpha (PBMC [1]) [pg/mL] | Activity (PBMC [3]) [pg/mL] | Activity (PBMC [6]) [pg/mL] |
| --- | --- | --- | --- | --- | --- | --- | --- | --- | --- |
| Active | 30.7 | inactive | inactive | Active | 18.4 | Nc1ccn([C@@H]2O[C@H](COP(=O)(S)O[C@H]3[C@@H](O)[C@H](n4cnc5c(N)ncnc54)O[C@@H]3COP(=O)(S)O[C@H]3[C@@H](O)[C@H](n4cnc5c(N)ncnc54)O[C@@H]3CO)[C@@H](OP(=O)(S)OC[C@H]3O[C@@H](n4ccc(=O)[nH]c4=O)[C@H](O)[C@@H]3OP(=O)(S)OC[C@H]3O[C@@H](n4ccc5c(=O)[nH]c(N)nc54)[C@H](O)[C@@H]3OP(=O)(S)OC[C@H]3O[C@@H](n4cnc5c(N)ncnc54)[C@H](O)[C@@H]3OP(=O)(S)OC[C@H]3O[C@@H](n4cnc5c(N)ncnc54)[C@H](O)[C@@H]3OP(=O)(S)OC[C@H]3O[C@@H](n4ccc5c(=O)[nH]c(N)nc54)[C@H](O)[C@@H]3OP(=O)(S)OC[C@H]3O[C@@H](n4ccc(N)nc4=O)[C@H](O)[C@@H]3OP(=O)(S)OC[C@H]3O[C@@H](n4ccc(=O)[nH]c4=O)[C@H](O)[C@@H]3OP(=O)(S)OC[C@H]3O[C@@H](n4ccc5c(=O)[nH]c(N)nc54)[C@H](O)[C@@H]3OP(=O)(S)OCC(O)COP(=O)(S)O[C@H]3[C@@H](O)[C@H](n4ccc5c(=O)[nH]c(N)nc54)O[C@@H]3COP(=O)(S)O[C@H]3[C@@H](O)[C@H](n4ccc(=O)[nH]c4=O)O[C@@H]3COP(=O)(S)O[C@H]3[C@@H](O)[C@H](n4ccc(N)nc4=O)O[C@@H]3COP(=O)(S)O[C@H]3[C@@H](O)[C@H](n4ccc5c(=O)[nH]c(N)nc54)O[C@@H]3COP(=O)(S)O[C@H]3[C@@H](O)[C@H](n4cnc5c(N)ncnc54)O[C@@H]3COP(=O)(S)O[C@H]3[C@@H](O)[C@H](n4cnc5c(N)ncnc54)O[C@@H]3COP(=O)(S)O[C@H]3[C@@H](O)[C@H](n4ccc5c(=O)[nH]c(N)nc54)O[C@@H]3COP(=O)(S)O[C@H]3[C@@H](O)[C@H](n4ccc(=O)[nH]c4=O)O[C@@H]3COP(=O)(S)O[C@H]3[C@@H](O)[C@H](n4ccc(N)nc4=O)O[C@@H]3COP(=O)(S)O[C@H]3[C@@H](O)[C@H](n4cnc5c(N)ncnc54)O[C@@H]3COP(=O)(S)O[C@H]3[C@@H](O)[C@H](n4cnc5c(N)ncnc54)O[C@@H]3CO)[C@H]2O)c(=O)n1 (stereo partly drawn) | 28.7 | 3.5 | 240 |
| Active | 20.1 | inactive | inactive | Active | 20.1 | Nc1ccn([C@@H]2O[C@H](COP(=O)(S)O[C@H]3[C@@H](O)[C@H](n4cnc5c(N)ncnc54)O[C@@H]3COP(=O)(S)O[C@H]3[C@@H](O)[C@H](n4cnc5c(N)ncnc54)O[C@@H]3CO)[C@@H](OP(=O)(S)OC[C@H]3O[C@@H](n4ccc(=O)[nH]c4=O)[C@H](O)[C@@H]3OP(=O)(S)OC[C@H]3O[C@@H](n4ccc(=O)[nH]c4=O)[C@H](O)[C@@H]3OP(=O)(S)OC[C@H]3O[C@@H](n4ccc5c(=O)[nH]c(N)nc54)[C@H](O)[C@@H]3OP(=O)(S)OC[C@H]3O[C@@H](n4cnc5c(N)ncnc54)[C@H](O)[C@@H]3OP(=O)(S)OC[C@H]3O[C@@H](n4ccc5c(=O)[nH]c(N)nc54)[C@H](O)[C@@H]3OP(=O)(S)OC[C@H]3O[C@@H](n4ccc(N)nc4=O)[C@H](O)[C@@H]3OP(=O)(S)OC[C@H]3O[C@@H](n4ccc(=O)[nH]c4=O)[C@H](O)[C@@H]3OP(=O)(S)OC[C@H]3O[C@@H](n4ccc(=O)[nH]c4=O)[C@H](O)[C@@H]3OP(=O)(S)OCC(O)COP(=O)(S)O[C@H]3[C@@H](O)[C@H](n4ccc(=O)[nH]c4=O)O[C@@H]3COP(=O)(S)O[C@H]3[C@@H](O)[C@H](n4ccc(=O)[nH]c4=O)O[C@@H]3COP(=O)(S)O[C@H]3[C@@H](O)[C@H](n4ccc(N)nc4=O)O[C@@H]3COP(=O)(S)O[C@H]3[C@@H](O)[C@H](n4ccc5c(=O)[nH]c(N)nc54)O[C@@H]3COP(=O)(S)O[C@H]3[C@@H](O)[C@H](n4cnc5c(N)ncnc54)O[C@@H]3COP(=O)(S)O[C@H]3[C@@H](O)[C@H](n4ccc5c(=O)[nH]c(N)nc54)O[C@@H]3COP(=O)(S)O[C@H]3[C@@H](O)[C@H](n4ccc(=O)[nH]c4=O)O[C@@H]3COP(=O)(S)O[C@H]3[C@@H](O)[C@H](n4ccc(=O)[nH]c4=O)O[C@@H]3COP(=O)(S)O[C@H]3[C@@H](O)[C@H](n4ccc(N)nc4=O)O[C@@H]3COP(=O)(S)O[C@H]3[C@@H](O)[C@H](n4cnc5c(N)ncnc54)O[C@@H]3COP(=O)(S)O[C@H]3[C@@H](O)[C@H](n4cnc5c(N)ncnc54)O[C@@H]3CO)[C@H]2O)c(=O)n1 (stereo partly drawn) | 106 | 74.4 | 527 |

From ChEMBL document CHEMBL1154352, “Toll-like receptor 7 selective synthetic oligoribonucleotide agonists: synthesis and structure-activity relationship studies” (J Med Chem, 2009)
